# From ChEMBL document CHEMBL5058577, “EUbOPEN Chemogenomics Library 2 (Multiplex)” (2022)
# System: Fibroblast
# Assay: Multiplex assay against human fibroblast
# Type: toxicity, cell-based
# In short: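 At seeding, live cells were stained with Hoechst33342, BioTracker Green Microtubule Cytoskeleton Dye, MitoTracker Red and Annexin V Alexa Fluor 680. After compound addition they were imaged on a CQ1 microscope at 37°C and 5% CO2, and CellPathfinder machine-learning gating sorted them into Hoechst high-intensity objects or normal cells, with normal cells further split into healthy, pyknosed or fragmented nuclei and pyknosed cells into mitotic or apoptotic. Tubulin, mitochondrial-mass and membrane-permeability phenotypes are given as per cents of cells with healthy nuclei.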
# [1] = 12 h, 1 µM, compound concentration 1 uM, replicate 1
# [2] = 12 h, 1 µM, compound concentration 1 uM, replicate 2
# [3] = 12 h, 10 µM, compound concentration 10 uM, replicate 1
# [4] = 12 h, 10 µM, compound concentration 10 uM, replicate 2
# [5] = 24 h, 1 µM, compound concentration 1 uM, replicate 1
# [6] = 24 h, 1 µM, compound concentration 1 uM, replicate 2
# [7] = 24 h, 10 µM, compound concentration 10 uM, replicate 1
# [8] = 24 h, 10 µM, compound concentration 10 uM, replicate 2
# [9] = 48 h, 1 µM, compound concentration 1 uM, replicate 1
# [10] = 48 h, 1 µM, compound concentration 1 uM, replicate 2
# [11] = 48 h, 10 µM, compound concentration 10 uM, replicate 1
# [12] = 48 h, 10 µM, compound concentration 10 uM, replicate 2
smiles,measurement,setting,value
Cc1sc2c(c1C)C(c1ccc(Cl)cc1)=N[C@@H](CC(=O)NCCCCCCCCNC(=O)COc1cccc3c1C(=O)N(C1CCC(=O)NC1=O)C3=O)c1nnc(C)n1-2 (some centres not stated),Population Apoptotic (%),[1],57%
same,Population Fragmented Nuclei (%),[1],10%
same,Population Healthy Nuclei (%),[1],72%
same,Population Hoechst High Intensity Objects (%),[1],3%
same,Population Membrane Permeable-Phenotype (%),[1],1%
same,Population Mitochondria Different-Phenotype (%),[1],4%
same,Population Mitotic Cells (%),[1],42%
same,Population Normal (%),[1],96%
same,Population Pyknosed Nuclei (%),[1],16%
same,Population Tubulin-Different-Phenotype (%),[1],25%
same,Total Cell Count,[1],118
same,Population Apoptotic (%),[2],42%
same,Population Fragmented Nuclei (%),[2],34%
same,Population Healthy Nuclei (%),[2],34%
same,Population Hoechst High Intensity Objects (%),[2],6%
same,Population Membrane Permeable-Phenotype (%),[2],23%
same,Population Mitochondria Different-Phenotype (%),[2],23%
same,Population Mitotic Cells (%),[2],57%
same,Population Normal (%),[2],93%
same,Population Pyknosed Nuclei (%),[2],31%
same,Population Tubulin-Different-Phenotype (%),[2],66%
same,Total Cell Count,[2],94
same,Population Apoptotic (%),[3],54%
same,Population Fragmented Nuclei (%),[3],13%
same,Population Healthy Nuclei (%),[3],56%
same,Population Hoechst High Intensity Objects (%),[3],11%
same,Population Membrane Permeable-Phenotype (%),[3],1%
same,Population Mitochondria Different-Phenotype (%),[3],19%
same,Population Mitotic Cells (%),[3],45%
same,Population Normal (%),[3],88%
same,Population Pyknosed Nuclei (%),[3],30%
same,Population Tubulin-Different-Phenotype (%),[3],50%
same,Total Cell Count,[3],171
same,Population Apoptotic (%),[4],44%
same,Population Fragmented Nuclei (%),[4],27%
same,Population Healthy Nuclei (%),[4],27%
same,Population Hoechst High Intensity Objects (%),[4],17%
same,Population Membrane Permeable-Phenotype (%),[4],7%
same,Population Mitochondria Different-Phenotype (%),[4],26%
same,Population Mitotic Cells (%),[4],55%
same,Population Normal (%),[4],82%
same,Population Pyknosed Nuclei (%),[4],45%
same,Population Tubulin-Different-Phenotype (%),[4],69%
same,Total Cell Count,[4],115
same,Population Apoptotic (%),[5],56%
same,Population Fragmented Nuclei (%),[5],20%
same,Population Healthy Nuclei (%),[5],53%
same,Population Hoechst High Intensity Objects (%),[5],10%
same,Population Membrane Permeable-Phenotype (%),[5],3%
same,Population Mitochondria Different-Phenotype (%),[5],3%
same,Population Mitotic Cells (%),[5],44%
same,Population Normal (%),[5],89%
same,Population Pyknosed Nuclei (%),[5],26%
same,Population Tubulin-Different-Phenotype (%),[5],25%
same,Total Cell Count,[5],107
same,Population Apoptotic (%),[6],65%
same,Population Fragmented Nuclei (%),[6],41%
same,Population Healthy Nuclei (%),[6],32%
same,Population Hoechst High Intensity Objects (%),[6],3%
same,Population Membrane Permeable-Phenotype (%),[6],16%
same,Population Mitochondria Different-Phenotype (%),[6],20%
same,Population Mitotic Cells (%),[6],35%
same,Population Normal (%),[6],96%
same,Population Pyknosed Nuclei (%),[6],25%
same,Population Tubulin-Different-Phenotype (%),[6],72%
same,Total Cell Count,[6],80
same,Population Apoptotic (%),[7],67%
same,Population Fragmented Nuclei (%),[7],20%
same,Population Healthy Nuclei (%),[7],38%
same,Population Hoechst High Intensity Objects (%),[7],13%
same,Population Membrane Permeable-Phenotype (%),[7],3%
same,Population Mitochondria Different-Phenotype (%),[7],9%
same,Population Mitotic Cells (%),[7],32%
same,Population Normal (%),[7],86%
same,Population Pyknosed Nuclei (%),[7],41%
same,Population Tubulin-Different-Phenotype (%),[7],47%
same,Total Cell Count,[7],154
same,Population Apoptotic (%),[8],44%
same,Population Fragmented Nuclei (%),[8],25%
same,Population Healthy Nuclei (%),[8],32%
same,Population Hoechst High Intensity Objects (%),[8],12%
same,Population Membrane Permeable-Phenotype (%),[8],17%
same,Population Mitochondria Different-Phenotype (%),[8],20%
same,Population Mitotic Cells (%),[8],55%
same,Population Normal (%),[8],87%
same,Population Pyknosed Nuclei (%),[8],42%
same,Population Tubulin-Different-Phenotype (%),[8],68%
same,Total Cell Count,[8],103
same,Population Apoptotic (%),[9],88%
same,Population Fragmented Nuclei (%),[9],41%
same,Population Healthy Nuclei (%),[9],24%
same,Population Hoechst High Intensity Objects (%),[9],27%
same,Population Membrane Permeable-Phenotype (%),[9],0%
same,Population Mitochondria Different-Phenotype (%),[9],0%
same,Population Mitotic Cells (%),[9],12%
same,Population Normal (%),[9],72%
same,Population Pyknosed Nuclei (%),[9],33%
same,Population Tubulin-Different-Phenotype (%),[9],33%
same,Total Cell Count,[9],102
same,Population Apoptotic (%),[10],93%
same,Population Fragmented Nuclei (%),[10],42%
same,Population Healthy Nuclei (%),[10],37%
same,Population Hoechst High Intensity Objects (%),[10],8%
same,Population Membrane Permeable-Phenotype (%),[10],27%
same,Population Mitochondria Different-Phenotype (%),[10],20%
same,Population Mitotic Cells (%),[10],6%
same,Population Normal (%),[10],91%
same,Population Pyknosed Nuclei (%),[10],20%
same,Population Tubulin-Different-Phenotype (%),[10],82%
same,Total Cell Count,[10],85
same,Population Apoptotic (%),[11],86%
same,Population Fragmented Nuclei (%),[11],40%
same,Population Healthy Nuclei (%),[11],20%
same,Population Hoechst High Intensity Objects (%),[11],38%
same,Population Membrane Permeable-Phenotype (%),[11],5%
same,Population Mitochondria Different-Phenotype (%),[11],10%
same,Population Mitotic Cells (%),[11],13%
same,Population Normal (%),[11],61%
same,Population Pyknosed Nuclei (%),[11],38%
same,Population Tubulin-Different-Phenotype (%),[11],55%
same,Total Cell Count,[11],156
same,Population Apoptotic (%),[12],57%
same,Population Fragmented Nuclei (%),[12],38%
same,Population Healthy Nuclei (%),[12],38%
same,Population Hoechst High Intensity Objects (%),[12],15%
same,Population Membrane Permeable-Phenotype (%),[12],14%
same,Population Mitochondria Different-Phenotype (%),[12],14%
same,Population Mitotic Cells (%),[12],42%
same,Population Normal (%),[12],84%
same,Population Pyknosed Nuclei (%),[12],23%
same,Population Tubulin-Different-Phenotype (%),[12],80%
same,Total Cell Count,[12],108
